Laboratory results: publication PMC4570851 (Bioorganic & medicinal chemistry letters, 2012)
Where no end group is shown, it is not given here. [ ]: non-standard residue; d: D form.

Biological target: T1, sPLA2-IIA-integrin αvβ3 interaction (Homo sapiens, UniProt P14555)
T1 sequence (P14555 21-144): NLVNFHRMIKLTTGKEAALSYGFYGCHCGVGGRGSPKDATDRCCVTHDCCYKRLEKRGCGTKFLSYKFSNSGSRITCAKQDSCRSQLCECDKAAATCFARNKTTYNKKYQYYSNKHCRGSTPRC
Test: cell adhesion inhibition assay: αvβ3-K562 cells on immobilized sPLA2-IIA
Assay type: cell-based
Settings: for IC50 / Max. Inhibition: αvβ3-K562 cells, immobilized sPLA2-IIA, means ± S.E. (n=3); for IC50: compounds 10 to 500 μM, 30 min, cells 1 h at 37 °C; for inhibition of the sPLA2-IIA-integrin interaction (in words): αvβ3-K562 cell adhesion to immobilized sPLA2-IIA; for Max. Inhibition: adhesion without inhibitors as 100%, adhesion to BSA only as 0%
In short: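 Wells coated with sPLA2-IIA and blocked with BSA, then preincubated 30 min with test compound (10 to 500 μM). K562 erythroleukemia cells transfected to overexpress integrin αvβ3 were added for 1 h at 37 °C. Bound cells were quantified by phosphatase assay. IC50 and maximum inhibition came from dose-response data, with no-inhibitor adhesion as 100% and BSA-only as 0%. n=3.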

Compound	IC50 [µM]	inhibition of the sPLA2-IIA-integrin interaction (in words)	Max. Inhibition
Gly-Arg*-Gly-Asp*-Asp*-Asp* [Cmpd21-6]	–	not inhibitory	N/A (N/A, “not active’ (<30% inhibition))
Cc1nc(NC(=O)c2ccccc2)sc1-c1cc(C(=O)N[C@@H](C)C(=O)O)[nH]n1 [Cmpd8-2, R-Ala]	–	–	N/A (N/A, “not active’ (<30% inhibition))
Ala-Trp-Asp*-Ile [Cmpd8-5]	–	not inhibitory	N/A (N/A, “not active’ (<30% inhibition))
Cc1nc(NC(=O)c2ccccc2)sc1-c1cc(C(=O)NCC(=O)O)[nH]n1 [Cmpd21-1, R-Gly]	–	active	–
Cc1nc(NC(=O)c2ccccc2)sc1-c1cc(C(=O)O)[nH]n1 [Cmpd8-1, R-OH]	–	not inhibitory	N/A (N/A, “not active’ (<30% inhibition))

Now from value to compound, other results behind:

IC50 [µM]	inhibition of the sPLA2-IIA-integrin interaction (in words)	Compound	Max. Inhibition
155 ± 3.8	–	R-Gly-Arg*-Gly-Asp* (G[dR]G[dD]-NH2; not fully specified (N-terminus)) [Cmpd21-4]	–
20 ± 1.3	–	R-Ala-Trp-Asp*-Ile (AW[dD]I-NH2; not fully specified (N-terminus)) [Cmpd8]	–
71 ± 18	–	R-Gly-Arg*-Gly-Asp*-Asp*-Asp* (G[dR]G[dD][dD][dD]-NH2; not fully specified (N-terminus)) [Cmpd21]	–
